Data from ChEMBL document CHEMBL1122417, “Synthesis of 3-hydroxy-3-cyclohexylbutyric acid derivatives. 1. Cyclic homologues of 3-hydroxy-3-methylglutaric acid” (1983).

Columns and labels:
Assay type in all cases: functional
Rattus norvegicus [1] = organism: Rattus norvegicus; experiment: Percent inhibition of [14C]acetate incorporation into CO2, after incubation with rat liver slices at a concentration of 0.005 M
In short: (§1)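 Rat liver slices (250 mg) were incubated with and without compound in 4 mL Krebs-Ringer bicarbonate buffer, pH 7.4, containing 4 mM [2-14C]acetate and flushed with 95% O2-5% CO2. 14C incorporation into CO2, long-chain fatty acids and cholesterol was measured and compared against incubations without compound. Values are arithmetic means of three determinations.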

Rattus norvegicus [2] = organism: Rattus norvegicus; experiment: Percent inhibition of [14C]acetate incorporation into cholesterol, after incubation with rat liver slices, at a concentration of 0.005 M; in short: as §1
Rattus norvegicus [3] = organism: Rattus norvegicus; experiment: Percent inhibition of [14C]acetate incorporation into long-chain fatty acids, after incubation with rat liver slices, at a concentration of 0.005 M; in short: as §1
Rattus norvegicus [4] = organism: Rattus norvegicus; experiment: Percent inhibition of [14C]-acetate incorporation into CO2, after incubation with rat liver slices at a concentration of 0.0005 M; in short: as §1
Rattus norvegicus [5] = organism: Rattus norvegicus; experiment: Percent inhibition of [14C]acetate incorporation into cholesterol, after incubation with rat liver slices, at a concentration of 0.0005 M; in short: as §1
Rattus norvegicus [6] = organism: Rattus norvegicus; experiment: Percent inhibition of [14C]acetate incorporation into long-chain fatty acids, after incubation with rat liver slices, at a concentration of 0.0005 M; in short: as §1

| Compound | Inhibition (Rattus norvegicus [1]) [%] | Inhibition (Rattus norvegicus [2]) [%] | Inhibition (Rattus norvegicus [3]) [%] | Inhibition (Rattus norvegicus [4]) [%] | Inhibition (Rattus norvegicus [5]) [%] | Inhibition (Rattus norvegicus [6]) [%] |
| --- | --- | --- | --- | --- | --- | --- |
| CC1(CC(=O)O)OC(=O)C2=C1CCCC2 (centres undefined) | 45 | 63 | 83 |  |  |  |
| CC1(CC(=O)O)OC(=O)[C@@H]2CCCC[C@H]21 (some centres undefined) | 37 | 42 | 67 |  |  |  |
| CCC1(C)OC(=O)C2=C1CCCC2 (centres undefined) | 63 | 81 | 81 |  |  |  |
| CC1(CC(=O)O)OC(=O)[C@H]2CCCC[C@H]21 (some centres undefined) | 23 | 30 | 34 |  |  |  |
| CC1(CC(=O)O)OC(=O)c2ccccc21 (centres undefined) | <10 | 48 | 54 |  |  |  |
| CC(O)(CC(=O)O)CC(=O)O [MEGLUTOL] | <10 | 12 | <10 |  |  |  |
| CCC1(C)OC(=O)c2ccccc21 (centres undefined) | 86 | 99 | 99 | <10 | 22 | 29 |
